Compound activity (PubChem)
C8 TRAIL sens: caspase-8 TRAIL sensitization. NB7+C8 cells + TRAIL, ATPlite viability luminescence. inhibition (viability loss, TRAIL sensitization), % at 10 µM. 360,000 compounds, 1% hits;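 active = compounds causing at least 50% loss of cell viability in the single-dose screen, relative to plate controls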
HSP90 inh: inhibitors of HSP90 luciferase refolding in rabbit reticulocyte lysate; luciferase refolding luminescence, 3 h; AID 1789; 290,000 compounds, 0.91% hits; inhibition, % at 5.6 µM;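 active = inhibition above the screen-wide mean plus 3 SD, computed separately per campaign, cut at about 16% in these data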;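 note: inhibitors lower the luminescence because luciferase stays unfolded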
PPC-1+TRAIL kill: kills PPC-1 cancer cells in the presence of TRAIL; AID 1443; cell killing (% activity), % at 4 µM or 5 µM; 220,000 compounds, 0.41% hits; PPC-1 cells + TRAIL, ATPLite viability luminescence;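 active = cell killing above 50% in the first pass at 4 µM, then a duplicate retest at 5 µM averaging 50% or more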
STAT3 blocker: reduces IL-6 driven STAT3 reporter signal | U3A cells, IL-6 STAT3-luciferase reporter, luminescence; host cell line lacks STAT1 | inhibition, % at 5.5 µM | 190,000 compounds, 0.89% hits;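 active = inhibition above the mean inhibition across all screened compounds plus 3 SD, cut at about 44% in these data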
FLuc inhib CS: inhibits firefly luciferase, flagging false hits in luciferase inhibition screens; P08659; AID 1006; ATPLite firefly luciferase biochemical luminescence, 10 min; 200,000 compounds, 1.5% hits; inhibition, % at 10 µM;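 active = inhibition above about 50% when tested at 10 µM, limit read from the data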
Target sequence (P08659 whole entry, looked up): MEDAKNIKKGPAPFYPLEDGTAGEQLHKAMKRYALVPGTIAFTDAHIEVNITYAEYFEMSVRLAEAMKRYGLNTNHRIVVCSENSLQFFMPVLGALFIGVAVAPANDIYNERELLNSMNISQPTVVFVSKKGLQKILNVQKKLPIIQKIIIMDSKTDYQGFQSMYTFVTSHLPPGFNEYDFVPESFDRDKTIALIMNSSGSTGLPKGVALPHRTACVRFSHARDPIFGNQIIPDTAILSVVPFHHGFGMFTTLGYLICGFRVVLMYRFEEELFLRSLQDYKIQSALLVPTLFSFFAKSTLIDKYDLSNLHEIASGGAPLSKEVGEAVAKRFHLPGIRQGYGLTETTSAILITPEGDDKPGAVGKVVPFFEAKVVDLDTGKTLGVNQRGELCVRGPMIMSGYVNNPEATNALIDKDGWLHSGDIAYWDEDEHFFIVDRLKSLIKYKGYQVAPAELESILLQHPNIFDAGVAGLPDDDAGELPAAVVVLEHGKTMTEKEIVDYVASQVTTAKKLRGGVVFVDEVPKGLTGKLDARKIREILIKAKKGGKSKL
FLuc stim CS: firefly luciferase counter-screen for stimulation assays; activation factor at 10 µM; 200,000 tested, under 10 active; P08659; ATPlite luciferase biochemical, luminescence, 10 min; 0 = ATP-free wells, 1 = DMSO control;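 active = luciferase activation factor, scaled between plate controls, of at least 2 with compound at 10 µM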
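assay system = Luciferase/luciferin detection reagent, cell-free biochemical luciferase assay | also added = ATP substrate | times = 10 min post-reagent at room temperature | measured by = luminescence from luciferase reaction | measure = luciferase activation, seen as luminescence increase over controls | benchmarks = low control with PBS replacing ATP, high control enzyme plus ATP without compound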
HSP90 inh confirm: HSP90 inhibition, confirmation assay | shares compounds with HSP90 inh | 2,300 compounds, 64% hits | rabbit reticulocyte lysate, luciferase refolding luminescence, 3 h | AID 1846 | inhibition, % at 5.9 µM; in the data active = inhibition above about 18%
luciferase ctr: firefly luciferase inhibition, HSP90 counter-screen; shares compounds with HSP90 inh; purified native firefly luciferase, luminescence; inhibition, % at 5.9 µM; 2,300 compounds, 48% hits;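 active = inhibition above the mean inhibition of all tested sample wells plus 3 SD, cut at about 10% in these data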
Numbers stand for hits. Shown are actives, neighbours in structure and some others; about 2.2% of the full set was active somewhere.

Screening Cc1ccnc(SC2CC(=O)N(c3ccc(C(C)C)cc3)C2=O)n1 (stereo unspecified) returned C8 TRAIL sens inactive, HSP90 inh 32, HSP90 inh confirm inactive and luciferase ctr inactive.
For C=CCNc1nc2c(c(=O)n(C)c(=O)n2C)n1CC the results were C8 TRAIL sens inactive, HSP90 inh inactive, PPC-1+TRAIL kill inactive, STAT3 blocker inactive, FLuc inhib CS inactive and FLuc stim CS inactive.
`O=C(O)c1ccc(COc2ccc3ccccc3c2)o1` gave C8 TRAIL sens inactive, HSP90 inh 67, PPC-1+TRAIL kill inactive, HSP90 inh confirm 75 and luciferase ctr 30.
`CCn1c(=O)cc(OCC(=O)NCCc2ccc(OC)c(OC)c2)c2ccccc21` gave C8 TRAIL sens inactive, HSP90 inh 48, PPC-1+TRAIL kill inactive, STAT3 blocker inactive, FLuc inhib CS inactive, FLuc stim CS inactive, HSP90 inh confirm inactive and luciferase ctr inactive.
O=C(OCc1cn([C@H]2CN(CC3CCCCC3)[C@@H](c3ccc(Cl)cc3)C[C@@H]2O)nn1)c1ccccc1 was read as C8 TRAIL sens inactive.
`COc1ccc(-c2cc(C(=O)NC3=NCCS3)c3ccccc3n2)cc1OC` gave C8 TRAIL sens inactive, HSP90 inh inactive, PPC-1+TRAIL kill inactive, STAT3 blocker inactive, FLuc inhib CS inactive and FLuc stim CS inactive.
For O=C(/C=C/Nc1ccc(F)c(F)c1)c1ccc(Br)cc1 the results were C8 TRAIL sens inactive, HSP90 inh inactive, PPC-1+TRAIL kill inactive, STAT3 blocker inactive, FLuc inhib CS inactive and FLuc stim CS inactive.
For COC1=C/C(=C/c2c(O)c(C#N)c3ccccn23)C=CC1=O the results were C8 TRAIL sens inactive, HSP90 inh 26, PPC-1+TRAIL kill inactive, HSP90 inh confirm inactive and luciferase ctr inactive.
For CC(=O)Nc1ccc(-c2csc(NCCc3ccccc3)n2)cc1 the results were C8 TRAIL sens inactive and HSP90 inh inactive.
Screening O=S(=O)(CCN1CCCCC1)CCS(=O)(=O)CCN1CCCCC1 returned C8 TRAIL sens inactive.
For Cc1ccccc1C(=O)Nc1nnc(SCC(=O)NCc2ccco2)s1 the results were C8 TRAIL sens 59, HSP90 inh 18, HSP90 inh confirm 27 and luciferase ctr 15.
`O=C1c2c(-c3ccc(Br)cc3)noc2CCN1Cc1cn(Cc2cccnc2)nn1` gave C8 TRAIL sens inactive.
For O=C(O)/C(=C\c1ccc(-c2ccccc2[N+](=O)[O-])o1)c1ccccc1 the results were C8 TRAIL sens inactive, HSP90 inh 33.5, HSP90 inh confirm inactive and luciferase ctr inactive.
COc1ccccc1C#Cc1ccc2c(=O)c3ccccc3n(C)c2c1 was read as C8 TRAIL sens inactive, HSP90 inh 24, HSP90 inh confirm inactive and luciferase ctr inactive.
For CC(=O)Nc1ccc(/C=C/c2nc3ccccc3o2)cc1 the results were C8 TRAIL sens inactive and HSP90 inh inactive.
For Cc1ccc(C(=O)NCCc2ccccc2)cc1 the results were C8 TRAIL sens 64, HSP90 inh 62, HSP90 inh confirm 78 and luciferase ctr 74.
`CC1CCCCC12NC(=O)N(CC(=O)NCc1ccc3c(c1)OCO3)C2=O` (stereo unspecified) gave C8 TRAIL sens inactive, HSP90 inh 25.5, PPC-1+TRAIL kill inactive, STAT3 blocker inactive, FLuc inhib CS inactive, FLuc stim CS inactive, HSP90 inh confirm inactive and luciferase ctr inactive.
For Cc1nn(Cc2ccc(Cl)cc2Cl)c(C)c1NC(=O)c1nn(C)cc1Cl the results were C8 TRAIL sens inactive, HSP90 inh inactive, PPC-1+TRAIL kill inactive, STAT3 blocker inactive, FLuc inhib CS inactive and FLuc stim CS inactive.
Cc1nnc(N/N=C\c2ccc(-c3ccccc3[N+](=O)[O-])o2)n1N was read as C8 TRAIL sens inactive, HSP90 inh 38.1, PPC-1+TRAIL kill inactive, STAT3 blocker inactive, FLuc inhib CS inactive, FLuc stim CS inactive, HSP90 inh confirm inactive and luciferase ctr inactive.
For O=C(O)c1cc(N/N=C/c2ccc3c(c2)OCO3)ccc1Cl the results were C8 TRAIL sens inactive, HSP90 inh 46.6, PPC-1+TRAIL kill inactive, STAT3 blocker inactive, FLuc inhib CS inactive, FLuc stim CS inactive, HSP90 inh confirm 82.6 and luciferase ctr 53.7.
For O=C(Nc1ccccn1)C(F)(F)C(F)(F)C(F)(F)C(F)(F)C(=O)Nc1ccccn1 the results were C8 TRAIL sens inactive, HSP90 inh inactive, PPC-1+TRAIL kill inactive, STAT3 blocker inactive, FLuc inhib CS inactive and FLuc stim CS inactive.
For O=C(O)c1ccc(N/N=C/c2ccc3c(c2)OCO3)cc1 the results were C8 TRAIL sens inactive, HSP90 inh 81.8, PPC-1+TRAIL kill inactive, STAT3 blocker 79.8, FLuc inhib CS 60.7, FLuc stim CS inactive, HSP90 inh confirm 93.6 and luciferase ctr 88.0.
`CCN(Cc1ccncc1)C(=O)c1cc(Br)cc(Br)c1O` gave C8 TRAIL sens inactive, HSP90 inh inactive, PPC-1+TRAIL kill inactive, STAT3 blocker inactive, FLuc inhib CS inactive and FLuc stim CS inactive.
For COc1ccc([C@H]2C[C@H](O)[C@@H](n3cc(-c4ccc(F)cc4)nn3)CN2CC2CCCCC2)cc1 the results were C8 TRAIL sens inactive.
For CN(Cc1ccccc1)C(=S)Nc1ccc2nc3n(c(=O)c2c1)CCCCC3 the results were C8 TRAIL sens inactive, HSP90 inh inactive, PPC-1+TRAIL kill inactive, STAT3 blocker inactive, FLuc inhib CS inactive and FLuc stim CS inactive.
For COc1ccc(Cl)cc1NC(=O)NCc1ccccn1 the results were C8 TRAIL sens inactive and HSP90 inh inactive.
Screening N#Cc1ccc(OCC(=O)Nc2ccc(S(=O)(=O)N3CCOCC3)cc2)cc1 returned C8 TRAIL sens inactive.
COc1ccc(/C=C(\CC(=O)O)c2nc3ccccc3o2)cc1 was read as C8 TRAIL sens inactive, HSP90 inh inactive, PPC-1+TRAIL kill inactive, STAT3 blocker inactive, FLuc inhib CS inactive and FLuc stim CS inactive.
Screening C/C(=N\Nc1nncc2ccccc12)c1cccc(OC(F)F)c1 returned C8 TRAIL sens 81, HSP90 inh 25, HSP90 inh confirm 40 and luciferase ctr 23.
For Cc1nnc(N/N=C/c2ccc(-c3ccccc3F)o2)n1N the results were C8 TRAIL sens inactive, HSP90 inh 64.6, PPC-1+TRAIL kill inactive, STAT3 blocker inactive, FLuc inhib CS inactive, FLuc stim CS inactive, HSP90 inh confirm 18.1 and luciferase ctr inactive.
Screening CCCc1nc2c(=O)n(C)c(=O)nc-2n(C)n1 returned C8 TRAIL sens 96, HSP90 inh 75, PPC-1+TRAIL kill inactive, STAT3 blocker 94, FLuc inhib CS inactive, FLuc stim CS inactive, HSP90 inh confirm 83 and luciferase ctr 85.
Screening COCCCN=C1NN=C(c2cc(C)n(Cc3ccccc3Cl)c2C)CS1 returned C8 TRAIL sens inactive, HSP90 inh 21, PPC-1+TRAIL kill inactive, STAT3 blocker inactive, FLuc inhib CS inactive, FLuc stim CS inactive, HSP90 inh confirm 48 and luciferase ctr 23.
